Usually IC50 stands for the concentration that gives 50% inhibition. Higher therefore signals lower potency. The Inhibition is how much of the control response was suppressed. Lower therefore signals little suppression.

One compound from ChEMBL document CHEMBL1132370, “8,11-dihydroxy-6-[(aminoalkyl)amino]-7H-benzo[e]perimidin-7-ones with activity in multidrug-resistant cell lines: synthesis and antitumor evaluation” (J Med Chem, 1999) can be followed below.

One test has as its system HL-60. The test is described as follows: Compound was tested in vitro for cytotoxicity against HL60 human leukemia cell line (72 hr exposure to compound). The class given is functional, cell-based. The note with it: HL-60, 72 h. In short, it runs like this: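 HL60 or K562R cells were grown in RPMI 1640 with 10% FBS and exposed to drug for 72 h. Growth was measured by Coulter cell counting, and IC50 is the concentration giving 50% growth inhibition (mean of ≥3 experiments ± SEM). Resistance index = IC50 in K562R / IC50 in sensitive K562S.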

For test [1], the system named is HT-29. Put plainly: Effect of compound as percent survival at dose of 100n g/mL on HT-29/Mx cell line after 72 hours. In kind it is functional, Homo sapiens. In short, it runs like this:
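HT29 or mitoxantrone-resistant HT29/Mx monolayers grown in McCoy's 5A with 10% FBS and 1% 1 M Hepes at 37 °C, 5% CO2. Cells exposed to drug for 72 h. Survival measured by cell counting and given as percent of untreated control.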

Test [2] has as its system HT-29. Put plainly: Percent inhibition at G1 phase of cell cycle at a dose of 100n g/mL after 72 hours of induction in HT-29 cell line. The class given is functional, Homo sapiens. An outline of the steps:
(§1)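 HT29 or HT29/Mx cells were treated for 72 h, then fixed in 70% ice-cold ethanol. Cells were stained with PBS containing 30 μg/mL propidium iodide and 66 units/mL RNase A, and DNA content was measured by flow cytometry on at least 10^4 cells to give G1, S and G2/M fractions.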

The subject of test [3] is HT-29. The test is described as follows: Percent inhibition at G2/M phase of cell cycle at a dose of 100n g/mL after 72 hours of induction in HT-29 cell line. In kind it is functional, Homo sapiens. In short, it runs like this: as §1
Test [4] concerns Mus musculus. Put plainly: In vivo antileukemic activity towards P388 Murine Leukemia at a dose of 2.5 mg/kg, expressed as body weight change. The class given is functional.
Test [5] relates to Mus musculus. Put plainly: In vivo antileukemic activity towards P388 Murine Leukemia at a dose of 20.0 mg/kg, expressed as body weight change. In kind it is functional.
Test [6] has as its system Mus musculus. Put plainly: Long-term survivors when compound was tested for in vivo antileukemic activity towards P388 Murine Leukemia at dose of 10.0 mg/kg tested in 12 animals. In kind it is functional.
Test [7] deals with Mus musculus. The test is described as follows: In vivo antileukemic activity towards P388 Murine Leukemia at a dose of 30.0 mg/kg. The class given is functional.
The subject of test [8] is Mus musculus. Put plainly: Tumor volume inhibition administered iv at a dose of 10 mg/kg to nude mice bearing sc Human ovarian carcinoma Xenografts. The class given is functional. An outline of the steps: (§2)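 Swiss nude athymic mice carrying tumor fragments grafted sc in both flanks, 4–5 mice (8–10 tumors) per group. Tumor lines kept by sc passage. Dosing iv once weekly for 3 doses, starting at mean tumor volume ca. 80–100 mm3 (A2780, HT29/Mx: days 4, 11, 18; A2780/Dx: days 7, 14, 21). Diameters measured twice weekly; TV = d²×D/2. %TVI treated vs control assessed 3–10 days after last dose.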
(A xenograft is tissue or cells of one species grown in another, often human tumour cells in immunodeficient mice.)

Test [9] has as its system Mus musculus. Put plainly: Long-term survivors when compound was tested for in vivo antileukemic activity towards P388 Murine Leukemia at dose of 35.0 mg/kg tested in 6 animals. In kind it is functional.
The test system of test [10] is Mus musculus. The test is described as follows: Long-term survivors when compound was tested for in vivo antileukemic activity towards P388 Murine Leukemia at dose of 5.0 mg/kg tested in 18 animals. The class given is functional.
Test [11] relates to Mus musculus. The test is described as follows: Tumor volume inhibition administered iv at a dose of 20 mg/kg to nude mice bearing sc Human colon carcinoma Xenografts. The class given is functional. In short, it runs like this:
as §2

“And” between values parts separate entries of the source, which are not always exact repeats. Equal values may be shown once.

On to `CN(C)CCNc1ccc2ncnc3c2c1C(=O)c1c(O)ccc(O)c1-3`, for which, in the test on HL-60, the half-maximal inhibitory concentration (IC50) was 1.67 nM. The compound also gave a Survival with HT-29 [1] of 12%. In addition, the results for the Inhibition in the test with HT-29 [2] and in the test with HT-29 [3] were 23% and 57%, respectively. Besides, the Body weight change in the test on Mus musculus [4] is 0.98 BWC; with Mus musculus [5], 0.9 BWC and 0.94 BWC. In addition, the LTS in the test with Mus musculus [6] turned out to be 0; with Mus musculus [9], 0; in the test with Mus musculus [10] it was 1. In addition, the “T/C (ratio of treated to control)” value with Mus musculus [7] is given as 171%. The TVI in the test with Mus musculus [8] is 62% and 80%; with Mus musculus [11], 22%.
